Measured values: paper PMC6189524 (Journal of Functional Foods, 2018)

Columns and labels:
[1] = Human bioavailability study: 24 h urinary excretion; assay type: in vivo; details: humans; for 24 h urinary excretion, Snack: after 75 g baked snack; for 24 h urinary excretion, Snack / 24 h urinary excretion, Vegetable meal: per mg intake of corresponding compound; for 24 h urinary excretion, Vegetable meal: after 461 g vegetable meal
Outline: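 Adult volunteers fasted overnight (≥10 h), then gave a fasted blood sample and spot urine. Each study meal was eaten within a targeted 15 min under nurse supervision. Urine was collected over 24 h postprandially, extracted liquid-liquid and analysed by LCMS for aglycones plus glucuronide, glucoside and sulfate conjugates. Results were expressed per mg intake, and the two meals were compared by paired t-test.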

[2] = Determination of phytochemicals in food products; details: for change during the baking process (dough to final product): snack ratio broccoli:onion:carrot:parsley = 2.1:5.5:11.4:1
[3] = In vitro gastric-duodenal digestion; assay type: in vitro ADME; details: both snack and vegetable meals
Caco-2/TC7 cells = experiment: Uptake of quercetin and apigenin by Caco-2/TC7 cells from digestates; assay type: in vitro ADME; details: all digestates and DMEM-only control; p < 0.05
Outline: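 Clear supernatants from simplified simulated stomach/small-intestine digestion (with amylase) were diluted 1:1 in DMEM and applied to Caco-2/TC7 cells; DMEM with 40 µM quercetin or apigenin served as control. Uptake was summed from metabolites in medium, metabolites in cells and aglycone in cells, and the rate was this total divided by time. Mean ± SD, n = 3.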

Caco-2/TC7 monolayer = experiment: Transport; assay type: in vitro ADME; details: p < 0.05
Outline: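 Snack or vegetable-mix samples went through a simplified simulated gastric/small-intestinal digestion including amylase, run to completion and centrifuged to clear supernatant. Supernatant mixed 1:1 with DMEM was applied to Caco-2/TC7 monolayers; DMEM with 40 µM quercetin or apigenin served as the buffer control. Papp = (dQ/dt)/(Co·A), from total basolateral metabolites plus aglycone; mean ± SD, n = 3.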

[4] = ref Rothwell, Day, & Morgan, 2005; cited from earlier work

SMILES | 24 h urinary excretion, Difference (absolute) vegetable meal vs snack [1] [nmol per mg intake] | 24 h urinary excretion, Snack [1] [nmol/mg intake] | 24 h urinary excretion, Vegetable meal [1] [nmol/mg intake] | urinary levels in 24 h urine, snack versus vegetable meal (paired t-test) [1] | further results
C[S+]([O-])CCCCN=C=S (stereo not drawn) [Sulforaphane] | 7.47 | 36.25 ± 27.9 | 43.72 ± 44.2 | – | –
CC(=O)N[C@@H](CSC(=S)NCCCC[S+](C)[O-])C(=O)O (stereo partly drawn) [Sulforaphane-NAC, sulforaphane-N-acetyl-cysteine] | 236.4 | 272.17 ± 280.8 | 508.54 ± 450.9 | approached significance | –
C[S+]([O-])CCCC/C(=N\OS(=O)(=O)O)S[C@@H]1O[C@H](CO)[C@@H](O)[C@H](O)[C@H]1O (stereo partly drawn) [glucoraphanin] | – | – | – | not significantly different | change during the baking process (dough to final product) [2]: −14%
O=c1c(O[C@@H]2O[C@H](CO)[C@@H](O)[C@H](O)[C@H]2O)c(-c2ccc(O)c(O)c2)oc2cc(O)cc(O)c12 [Quercetin-3-Glc, quercetin-3-O-glucoside] | 0.03 | 0.04 ± 0.1 | 0.07 ± 0.1 | – | –
CC1=C[C@H](O)CC(C)(C)[C@H]1/C=C/C(C)=C/C=C/C(C)=C/C=C/C=C(C)/C=C/C=C(C)/C=C/C1=C(C)C[C@@H](O)CC1(C)C [lutein] | – | – | – | – | present in the liquid phase after in vitro digestion [3]: around 0.4 mg
O=C(O)[C@H]1O[C@@H](Oc2cc(O)c3c(=O)cc(-c4ccc(O)cc4)oc3c2)[C@H](O)[C@@H](O)[C@@H]1O [A-7-GlcA] | 0.99 | 6.32 ± 8.1 | 5.33 ± 6.6 | – | –
CC1=C(/C=C/C(C)=C/C=C/C(C)=C/C=C/C=C(C)/C=C/C=C(C)/C=C/C2=C(C)CCCC2(C)C)C(C)(C)CCC1 [β-carotene] | – | – | – | – | yield in the final product ([2]; dough with only carrots, after baking): 31.8 % (w/w); threshold value above which lost during the baking process ([2]; final snack product): 10–13 mg per 100 g dry matter; present in the liquid phase after in vitro digestion [3]: no detectable
O=c1c(OS(=O)(=O)O)c(-c2ccc(O)c(O)c2)oc2cc(O)cc(O)c12 [Quercetin-3-sulfate] | 0.79 | 2.58 ± 1.9 | 3.36 ± 1.8 | – | –
COc1cc(-c2oc3cc(O)cc(O)c3c(=O)c2O[C@@H]2O[C@H](C(=O)O)[C@@H](O)[C@H](O)[C@H]2O)ccc1O [IR-3-GlcA, isorhamnetin-3-glucuronide] | 1.07 | 1.60 ± 2.0 | 2.67 ± 2.7 | significantly differed | –
O=C(O)[C@H]1O[C@@H](Oc2c(-c3ccc(O)c(O)c3)oc3cc(O)cc(O)c3c2=O)[C@H](O)[C@@H](O)[C@@H]1O [Quercetin-3-GlcA, quercetin-3-glucuronide] | 0.23 | 4.17 ± 3.3 | 4.40 ± 2.5 | – | –
O=c1cc(-c2ccc(O)cc2)oc2cc(O[C@@H]3O[C@H](CO)[C@@H](O)[C@H](O)[C@H]3O)cc(O)c12 [A-7-Glc, apigenin-7-O-glucoside] | 0.05 | 0.15 ± 0.4 | 0.21 ± 0.3 | – | –
O=c1cc(-c2ccc(O)cc2)oc2cc(O)cc(O)c12 [apigenin] | 0.19 | 3.37 ± 6.6 | 3.55 ± 4.6 | not significantly different | change during the baking process (dough to final product) [2]: +6%; rate of uptake compared to quercetin (Caco-2/TC7 cells): significantly higher; Papp compared to quercetin (Caco-2/TC7 monolayer): higher; lipophilicity compared to quercetin [4]: higher lipophilicity
O=c1c(O)c(-c2ccc(O)c(O)c2)oc2cc(O)cc(O)c12 [quercetin] | 0.38 | 0.34 ± 0.7 | 0.72 ± 1.3 | not significantly different | change during the baking process (dough to final product) [2]: +12%
